ChEMBL document CHEMBL5705905, “Pharmacological targeting of kinases MST1 and MST2 augments tissue repair and regeneration” (Sci Transl Med, 2016)

Tests used:
[1] = molecular target: T1, Serine/threonine-protein kinase 4 (Homo sapiens, UniProt Q13043); test: Inhibition of recombinant His-tagged full-length MST1 (unknown origin) expressing in Escherichia coli assessed as MOB1a phosphorylation level incubated for 30 min in the presence of 30 uM ATP by immunoblot analysis
T1 sequence (Q13043 whole entry): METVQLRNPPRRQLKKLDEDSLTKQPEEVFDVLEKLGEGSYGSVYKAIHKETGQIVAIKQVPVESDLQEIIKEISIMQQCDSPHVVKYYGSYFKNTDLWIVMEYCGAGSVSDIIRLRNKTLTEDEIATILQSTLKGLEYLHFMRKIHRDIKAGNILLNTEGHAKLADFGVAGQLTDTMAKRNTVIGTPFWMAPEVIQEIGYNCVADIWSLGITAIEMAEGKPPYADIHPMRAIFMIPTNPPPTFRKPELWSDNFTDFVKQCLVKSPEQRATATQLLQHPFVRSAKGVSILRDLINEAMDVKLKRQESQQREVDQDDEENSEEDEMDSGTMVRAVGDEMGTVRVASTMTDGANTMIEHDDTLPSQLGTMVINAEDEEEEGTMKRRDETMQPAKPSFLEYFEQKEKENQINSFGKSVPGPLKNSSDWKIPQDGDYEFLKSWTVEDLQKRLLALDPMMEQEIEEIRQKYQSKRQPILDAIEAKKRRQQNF

[2] = molecular target: T1, Serine/threonine-protein kinase 4; test: Inhibition of recombinant His-tagged full-length MST1 (unknown origin) expressing in Escherichia coli assessed as MOB1a phosphorylation level incubated for 30 min in the presence of 100 uM ATP by immunoblot analysis
[3] = molecular target: Tyrosine-protein kinase ABL2 (Homo sapiens) (UniProt P42684); test: Inhibition of ABL2 (unknown origin) assessed as remaining activity at 1 uM by Kinome scan method relative to control
Procedure, shortened: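 Active-site-dependent competition-binding (KINOMEscan) panel of 468 kinases, test compound at 1 μM (from a 10 mM DMSO stock). Read-out is ctrl% = (test signal − positive control signal)/(negative control signal − positive control signal) × 100. DMSO is the negative control (100%) and a control compound is the positive control (0%). Lower ctrl% means tighter binding.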

[4] = molecular target: Casein kinase I isoform epsilon (Homo sapiens) (UniProt P49674); test: Inhibition of CSNK1E (unknown origin) assessed as remaining activity at 1 uM by Kinome scan method relative to control
Procedure, shortened: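 Active-site-dependent competition-binding profiling (KINOMEscan) at 1 μM against a 468-kinase panel; compound supplied from a 10 mM DMSO stock. Read-out is ctrl% = (test signal − positive control signal)/(negative control signal − positive control signal) × 100. DMSO is the negative control (100%) and a control compound the positive control (0%). Lower ctrl% means tighter binding.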

[5] = system: Epidermal growth factor receptor (Homo sapiens), P00533 [UNDEFINED MUTATION]; test: Inhibition of EGFR L747-S752del/P753S mutant (unknown origin) assessed as remaining activity at 1 uM by Kinome scan method relative to control
[6] = molecular target: Tyrosine-protein kinase JAK2 (Homo sapiens) (UniProt O60674); test: Inhibition of JAK2 JH1 domain (unknown origin) assessed as remaining activity at 1 uM by Kinome scan method relative to control
[7] = molecular target: STE20-like serine/threonine-protein kinase (Homo sapiens) (UniProt Q9H2G2); test: Inhibition of SLK (unknown origin) assessed as remaining activity at 1 uM by Kinome scan method relative to control
[8] = molecular target: Serine/threonine-protein kinase DCLK1 (Homo sapiens, UniProt O15075); test: Inhibition of DCAMKL1 (unknown origin) in presence of ATP by enzymatic assay
Serine/threonine-protein kinase DCLK1, sequence (O15075 whole entry): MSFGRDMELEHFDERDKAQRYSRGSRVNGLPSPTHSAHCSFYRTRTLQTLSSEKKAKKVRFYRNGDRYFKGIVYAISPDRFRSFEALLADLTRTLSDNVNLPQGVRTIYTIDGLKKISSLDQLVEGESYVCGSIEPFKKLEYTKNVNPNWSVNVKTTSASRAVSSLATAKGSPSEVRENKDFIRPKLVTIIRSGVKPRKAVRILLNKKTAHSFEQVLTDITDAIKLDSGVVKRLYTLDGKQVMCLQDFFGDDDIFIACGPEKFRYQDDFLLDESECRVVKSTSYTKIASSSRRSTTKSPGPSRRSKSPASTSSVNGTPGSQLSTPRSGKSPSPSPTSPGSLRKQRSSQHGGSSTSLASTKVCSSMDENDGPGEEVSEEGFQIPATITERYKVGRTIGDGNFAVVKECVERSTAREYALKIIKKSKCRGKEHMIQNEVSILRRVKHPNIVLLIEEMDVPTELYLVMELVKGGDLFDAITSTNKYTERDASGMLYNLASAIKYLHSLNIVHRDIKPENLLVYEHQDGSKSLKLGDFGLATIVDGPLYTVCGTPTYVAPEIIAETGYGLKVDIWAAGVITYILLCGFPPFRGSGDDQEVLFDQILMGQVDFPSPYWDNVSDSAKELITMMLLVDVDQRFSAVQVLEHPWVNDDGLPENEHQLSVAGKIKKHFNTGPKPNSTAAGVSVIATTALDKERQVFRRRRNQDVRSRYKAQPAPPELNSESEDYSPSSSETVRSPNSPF

Tyrosine-protein kinase JAK2 (Homo sapiens), sequence (O60674 whole entry, the tested form may be a part): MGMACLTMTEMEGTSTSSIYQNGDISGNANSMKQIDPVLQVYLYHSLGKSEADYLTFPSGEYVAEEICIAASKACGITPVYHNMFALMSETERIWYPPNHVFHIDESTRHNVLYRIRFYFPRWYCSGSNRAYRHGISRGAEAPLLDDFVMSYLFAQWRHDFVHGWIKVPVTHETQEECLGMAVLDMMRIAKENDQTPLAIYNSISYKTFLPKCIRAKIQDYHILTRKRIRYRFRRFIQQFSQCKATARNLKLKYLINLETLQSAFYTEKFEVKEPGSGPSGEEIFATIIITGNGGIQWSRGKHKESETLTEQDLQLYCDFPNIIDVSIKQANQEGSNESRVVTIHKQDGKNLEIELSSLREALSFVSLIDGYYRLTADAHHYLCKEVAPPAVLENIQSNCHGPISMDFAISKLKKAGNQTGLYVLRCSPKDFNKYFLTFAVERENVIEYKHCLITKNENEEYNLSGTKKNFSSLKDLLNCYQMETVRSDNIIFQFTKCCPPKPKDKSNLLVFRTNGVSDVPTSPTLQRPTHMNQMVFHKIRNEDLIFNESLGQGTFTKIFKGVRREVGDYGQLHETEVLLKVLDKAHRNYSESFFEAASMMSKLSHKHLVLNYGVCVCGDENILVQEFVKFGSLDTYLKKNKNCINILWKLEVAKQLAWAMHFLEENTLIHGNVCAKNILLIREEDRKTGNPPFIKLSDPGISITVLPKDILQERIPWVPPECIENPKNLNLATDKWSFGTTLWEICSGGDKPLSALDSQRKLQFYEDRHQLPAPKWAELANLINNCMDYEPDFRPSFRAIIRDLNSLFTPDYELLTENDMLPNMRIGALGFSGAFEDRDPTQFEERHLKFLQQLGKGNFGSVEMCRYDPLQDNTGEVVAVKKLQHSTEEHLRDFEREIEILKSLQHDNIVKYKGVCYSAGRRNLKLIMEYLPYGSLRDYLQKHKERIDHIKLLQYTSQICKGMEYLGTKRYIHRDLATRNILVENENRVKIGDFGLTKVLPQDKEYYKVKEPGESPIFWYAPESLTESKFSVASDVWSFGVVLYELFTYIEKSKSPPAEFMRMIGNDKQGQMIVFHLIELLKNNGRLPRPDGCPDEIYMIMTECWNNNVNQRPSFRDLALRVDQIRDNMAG
Casein kinase I isoform epsilon (Homo sapiens), sequence (P49674 whole entry, looked up, canonical isoform): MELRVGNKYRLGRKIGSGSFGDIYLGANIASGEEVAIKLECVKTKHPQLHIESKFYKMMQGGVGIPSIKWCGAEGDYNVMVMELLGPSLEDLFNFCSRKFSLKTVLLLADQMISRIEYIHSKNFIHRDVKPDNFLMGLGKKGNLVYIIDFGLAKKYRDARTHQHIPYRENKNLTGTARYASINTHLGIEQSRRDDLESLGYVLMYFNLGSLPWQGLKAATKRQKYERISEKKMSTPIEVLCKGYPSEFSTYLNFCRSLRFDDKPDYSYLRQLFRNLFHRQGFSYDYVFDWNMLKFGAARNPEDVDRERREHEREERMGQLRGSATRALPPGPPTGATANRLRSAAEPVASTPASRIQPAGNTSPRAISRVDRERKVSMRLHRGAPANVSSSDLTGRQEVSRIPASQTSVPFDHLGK
STE20-like serine/threonine-protein kinase (Homo sapiens), sequence (Q9H2G2 whole entry, looked up): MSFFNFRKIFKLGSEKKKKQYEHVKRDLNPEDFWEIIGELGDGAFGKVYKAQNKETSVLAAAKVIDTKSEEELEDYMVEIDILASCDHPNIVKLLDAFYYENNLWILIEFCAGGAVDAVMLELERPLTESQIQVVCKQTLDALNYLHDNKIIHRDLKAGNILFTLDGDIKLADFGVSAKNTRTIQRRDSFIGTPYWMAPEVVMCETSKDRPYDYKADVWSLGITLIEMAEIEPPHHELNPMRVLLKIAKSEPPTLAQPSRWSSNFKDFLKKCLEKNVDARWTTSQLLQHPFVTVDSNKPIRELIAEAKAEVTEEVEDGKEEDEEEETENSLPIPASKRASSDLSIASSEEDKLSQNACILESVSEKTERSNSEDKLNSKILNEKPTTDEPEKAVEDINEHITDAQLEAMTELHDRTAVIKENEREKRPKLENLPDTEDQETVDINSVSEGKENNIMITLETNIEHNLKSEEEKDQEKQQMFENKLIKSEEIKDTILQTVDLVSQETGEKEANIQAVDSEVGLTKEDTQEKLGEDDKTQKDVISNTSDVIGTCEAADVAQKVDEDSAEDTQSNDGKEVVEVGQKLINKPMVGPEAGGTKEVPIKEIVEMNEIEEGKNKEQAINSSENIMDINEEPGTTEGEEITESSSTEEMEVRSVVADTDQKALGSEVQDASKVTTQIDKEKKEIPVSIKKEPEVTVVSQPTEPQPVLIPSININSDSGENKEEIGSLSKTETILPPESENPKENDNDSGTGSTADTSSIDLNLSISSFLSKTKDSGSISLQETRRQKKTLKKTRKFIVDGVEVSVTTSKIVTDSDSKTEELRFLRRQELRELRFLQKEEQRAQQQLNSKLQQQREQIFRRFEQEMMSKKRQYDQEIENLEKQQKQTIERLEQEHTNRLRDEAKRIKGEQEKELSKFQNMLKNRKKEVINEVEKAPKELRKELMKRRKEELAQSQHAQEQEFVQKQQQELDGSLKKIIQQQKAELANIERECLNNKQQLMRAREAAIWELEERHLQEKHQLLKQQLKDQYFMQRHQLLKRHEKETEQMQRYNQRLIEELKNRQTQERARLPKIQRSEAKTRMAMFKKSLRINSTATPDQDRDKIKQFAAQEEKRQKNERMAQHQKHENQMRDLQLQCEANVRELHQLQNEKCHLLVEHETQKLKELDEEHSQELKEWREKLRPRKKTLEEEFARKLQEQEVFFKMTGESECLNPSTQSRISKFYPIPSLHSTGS
Epidermal growth factor receptor (Homo sapiens), P00533 [UNDEFINED MUTATION], sequence (P00533 whole entry, looked up, stated change not applied, the tested form may be a part): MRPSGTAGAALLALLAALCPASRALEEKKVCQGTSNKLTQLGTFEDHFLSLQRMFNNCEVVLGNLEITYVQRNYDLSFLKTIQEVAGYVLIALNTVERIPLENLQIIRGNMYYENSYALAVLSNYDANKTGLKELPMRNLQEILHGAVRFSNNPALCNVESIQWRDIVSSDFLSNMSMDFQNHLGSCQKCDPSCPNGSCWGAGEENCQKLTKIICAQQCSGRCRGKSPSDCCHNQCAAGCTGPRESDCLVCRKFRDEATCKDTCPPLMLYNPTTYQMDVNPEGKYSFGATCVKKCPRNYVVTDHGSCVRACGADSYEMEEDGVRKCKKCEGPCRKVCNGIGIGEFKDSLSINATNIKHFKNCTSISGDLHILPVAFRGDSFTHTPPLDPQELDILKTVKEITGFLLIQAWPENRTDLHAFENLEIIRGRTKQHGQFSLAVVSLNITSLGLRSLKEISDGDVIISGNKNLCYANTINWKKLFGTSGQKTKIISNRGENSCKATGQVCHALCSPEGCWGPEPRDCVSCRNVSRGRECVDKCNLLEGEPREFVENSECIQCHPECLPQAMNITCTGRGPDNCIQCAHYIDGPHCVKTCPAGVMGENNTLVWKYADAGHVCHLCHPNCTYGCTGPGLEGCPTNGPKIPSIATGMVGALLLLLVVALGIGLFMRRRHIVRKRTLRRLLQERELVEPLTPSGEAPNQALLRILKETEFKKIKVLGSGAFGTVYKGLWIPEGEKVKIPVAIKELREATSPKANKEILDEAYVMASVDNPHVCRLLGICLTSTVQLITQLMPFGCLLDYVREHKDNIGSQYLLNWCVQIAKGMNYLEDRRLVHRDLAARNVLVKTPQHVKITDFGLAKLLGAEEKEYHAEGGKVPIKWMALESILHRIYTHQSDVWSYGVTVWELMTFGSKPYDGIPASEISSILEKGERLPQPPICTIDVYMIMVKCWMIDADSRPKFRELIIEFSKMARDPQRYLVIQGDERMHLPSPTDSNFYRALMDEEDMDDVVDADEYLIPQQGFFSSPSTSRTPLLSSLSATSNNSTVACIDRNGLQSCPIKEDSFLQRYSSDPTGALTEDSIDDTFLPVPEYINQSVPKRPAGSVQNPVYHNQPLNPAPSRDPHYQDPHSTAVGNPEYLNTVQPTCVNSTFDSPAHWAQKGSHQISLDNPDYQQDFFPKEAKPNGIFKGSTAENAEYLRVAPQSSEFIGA

Compound CN1C(=O)c2sccc2N(C)c2nc(Nc3ccc(S(N)(=O)=O)cc3)ncc21 has an IC50 [1] of 378 nM, an IC50 [2] of 1230 nM and an Activity [3] of 96%. For the same compound, the Activity [4] was 92%, the Activity [5] was 73% and the Activity [6] was 15%. It also gave an Activity [7] of 100% and an IC50 [8] of 27.9 nM.
